Experimental data collected from several papers.
Lines come from different studies, so protocols differ.
CDK9: Cyclin-dependent kinase 9 (CDK9, Homo sapiens, UniProt P50750)
CDK9 with cyclin T1: Cyclin-dependent kinase 9, with cyclin T1 (CDK9, Homo sapiens, UniProt P50750)

Structure (SMILES)	target	test	system	conditions	quantity	value
CC#CC(=O)N1CCC[C@H]1c1nc(-c2ccc(C(=O)Nc3ccccn3)cc2)c2c(N)nccn12	CDK9	enzyme activity, inhibitor	–	1 µM	inhibition	0%
CCCCC(=O)Nc1ccc(-c2ccc3ncn(CCC)c(=O)c3c2)cn1	CDK9	binding, competition with immobilised ligand	–	0.5 µM	remaining binding	92%
CO[C@@H]1[C@H](N(C)C(=O)c2ccccc2)C[C@H]2O[C@]1(C)n1c3ccccc3c3c4c(c5c6ccccc6n2c5c31)C(=O)NC4	CDK9	enzyme activity, inhibitor	–	1 µM	inhibition	3%
CC(C)(C)c1cnc(CSc2cnc(NC(=O)C3CCN(C(=O)CCOCCN4Cc5cc6c(cc5C4)C(=O)N(C4CCC(=O)NC4=O)C6=O)CC3)s2)o1 (stereo not drawn)	CDK9	protein level, degrader, western blot	TC-71	25 nM	inhibition	87.5%
COc1ccc2oc(-c3ccc4nc(N)oc4c3)c/c(=N\c3ccccc3NC(=O)CCN)c2c1	CDK9 with cyclin T1	binding	–	1 µM	remaining binding	93%
C[C@H]1CC[C@H](n2c3cnccc3c3cnc(Nc4ccc5c(n4)CCN(C(=O)CO)C5)nc32)CC1	CDK9	cell-free assay	–	1 µM	remaining signal	60%
CC(C)(C)c1cnc(CSc2cnc(NC(=O)C3CCN(CC(=O)NCCOCCOCCOCCNc4cccc5c4C(=O)N(C4CCC(=O)NC4=O)C5=O)CC3)s2)o1 (stereo not drawn)	CDK9	protein level, degrader, western blot	TC-71	25 nM	inhibition	36.8%
CC(C)S(=O)(=O)c1ccc2nccc(Nc3ccc4sc(C5CCCC5)nc4c3)c2c1	CDK9 with cyclin T1	enzyme activity, inhibitor	–	1 µM	activity vs control	98%
C[C@]1(O)CCCN(c2nc(Nc3ccc(S(=O)(=O)N[C@H]4CC[C@H](CN5CCN(c6ccc(C7CCC(=O)NC7=O)cc6F)CC5)CC4)cc3F)ncc2C(F)(F)F)C1 (stereo partly drawn)	CDK9	binding, competition with immobilised ligand	–	1 µM	remaining binding	95%
CN1CCN(C(=O)c2ccc(NC(=O)Nc3ccc(N(C)c4ccnc(Nc5ccc(CS(C)(=O)=O)cc5)n4)cc3)cc2)CC1	CDK9	binding	–	1 µM	remaining binding	69%
CC(C)(C)c1cnc(CSc2cnc(NC(=O)C3CCN(C(=O)CCCCCCCN4Cc5cc6c(cc5C4)C(=O)N(C4CCC(=O)NC4=O)C6=O)CC3)s2)o1 (stereo not drawn)	CDK9	protein level, degrader, western blot	TC-71	25 nM	inhibition	94.4%
Cc1cc(S(=O)(=O)N[C@H]2CC[C@H](CN3CCN(c4ccc(C5CCC(=O)NC5=O)cc4F)CC3)CC2)ccc1Nc1ncc(C(F)(F)F)c(N2CCC[C@](C)(O)C2)n1 (stereo partly drawn)	CDK9	binding, competition with immobilised ligand	–	1 µM	remaining binding	78%
